This note sets out measurements from ChEMBL document CHEMBL1148222, “Chemical constituents of Glycosmis arborea: three new carbazole alkaloids and their biological activity” (J Nat Prod, 2004).

Format in all cases: cell-based
Series [1] concerns Raji. Briefly: Cytotoxicity against human Raji cells at 32 […] after 48 hrs by trypan blue staining method. The gist of the method:
(§1)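 Raji cells grown to 10^6 cells/mL, then resuspended in RPMI 1640 with 10% FCS. Medium held 4 mM n-butyric acid, 32 pmol TPA (20 ng/mL in DMSO) and test compound in DMSO. Culture ran 48 h at 37 °C. Viable cells were counted by hemocytometer with Trypan Blue exclusion. At least 60% survival is required for a valid EBV-EA reading.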

The test system of series [2] is Raji. Description: Inhibition of TPA-induced EBV-early antigen activation in human Raji cells at 0.32 […] after 48 hrs relative to control. Also on record: scale not given: the % may be the effect or the level left. As to conditions: human gammaherpesvirus 4. In outline:
(§2)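 Raji cells at 10^6 cells/mL were resuspended in RPMI 1640 with 10% FCS. Induction used 4 mM n-butyric acid plus 32 pmol TPA (20 ng/mL), with test compound in DMSO at mol ratios of 10–1000 to TPA. Cells were held 48 h at 37 °C. EA-positive cells were counted blind, at least 500 cells per assay, and expressed as % of the TPA-only control (100%) ± SD.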

The test system of series [3] is Raji. Briefly: Inhibition of TPA-induced EBV-early antigen activation in human Raji cells at 3.2 […] after 48 hrs relative to control. Details: scale not given: the % may be the effect or the level left. As to conditions: human gammaherpesvirus 4. In outline:
as §2

Series [4] has as its system Raji. Description: Cytotoxicity against human Raji cells at 3.2 […] after 48 hrs by trypan blue staining method. In outline: as §1
Series [5] relates to Raji. Briefly: Cytotoxicity against human Raji cells at 16 […] after 48 hrs by trypan blue staining method. The gist of the method:
as §1

For series [6], the system named is Raji. Briefly: Inhibition of TPA-induced EBV-early antigen activation in human Raji cells at 16 […] after 48 hrs relative to control. Also on record: scale not given: the % may be the effect or the level left. As to conditions: human gammaherpesvirus 4. The gist of the method: as §2
Series [7] relates to Raji. Description: Cytotoxicity against human Raji cells at 0.32 […] after 48 hrs by trypan blue staining method. In outline: as §1
For series [8], the system named is Raji. Briefly: Inhibition of TPA-induced EBV-early antigen activation in human Raji cells at 32 […] after 48 hrs relative to control. Also on record: scale not given: the % may be the effect or the level left. As to conditions: human gammaherpesvirus 4. In outline: as §2

The structures appear in SMILES notation. Bounds are passed on as bounds.

In the case of `Cc1cc2c(cc1O)[nH]c1ccc3c(c12)C=CC(C)(C)O3` [GLYCOBORININE], the Activity was 60% with Raji [1]; 100% in the series on Raji [2]; 73.7% with Raji [3]; more than 80% in the series on Raji [4]; more than 80% in the series with Raji [5]; 49.1% in the series on Raji [6]. In addition, the figures for the Activity with Raji [7] and with Raji [8] were more than 80% and 17.4%, respectively.

For the compound `COc1ccc2[nH]c3cc(OC)c(C)cc3c2c1` [GLYCOZOLIDINE], the Activity with Raji [1] was 60%; in the series with Raji [2] it was 100%; in the series with Raji [3], 76%; with Raji [4], more than 80%; in the series with Raji [5], more than 80%; in the series with Raji [6], 51.3%. Moreover, the Activity in the series with Raji [7] was more than 80%; with Raji [8] it was 24.3%.

As for `COc1cc2c(c(O)c1OC)c(=O)c1ccccc1n2C` [ARBORININE], the Activity was 60% in the series on Raji [1]; 95.6% with Raji [2]; 74.3% in the series on Raji [3]; more than 80% in the series with Raji [4]; more than 80% in the series with Raji [5]; 39.6% with Raji [6]. In addition, the Activity in the series with Raji [7] is more than 80%; in the series on Raji [8], 2.7%.

Regarding `CC1=C(/C=C/C(C)=C/C=C/C(C)=C/C=C/C=C(C)/C=C/C=C(C)/C=C/C2=C(C)CCCC2(C)C)C(C)(C)CCC1` [BETA CAROTENE], the Activity is 60% in the series on Raji [1]; 100% with Raji [2]; more than 80% in the series with Raji [4]; more than 80% with Raji [5]; more than 80% with Raji [7]; 9.1% with Raji [8].

Turning to `COc1c2ccoc2nc2c(OC)cccc12` [GAMMA-FAGARINE], the Activity is 60% with Raji [1]; 100% in the series with Raji [2]; 77.7% in the series on Raji [3]; more than 80% in the series on Raji [4]; more than 80% in the series with Raji [5]; 38.2% in the series on Raji [6]. Further, the Activity was more than 80% with Raji [7] and 15.4% in the series with Raji [8].

Regarding `COc1ccc2[nH]c3cc(O)c(C)cc3c2c1CC=C(C)C` [GLYBOMINE B], the Activity with Raji [1] is 60%; with Raji [2] it was 96.4%; in the series on Raji [3], 68.7%; in the series with Raji [4] it was more than 80%; in the series with Raji [5], more than 80%; in the series on Raji [6], 46.7%. The values for the Activity in the series on Raji [7] and in the series on Raji [8] were more than 80% and 15.3%, respectively.

For `Cn1c2ccccc2c(=O)c2ccoc21` [ISODICTAMNINE], the Activity in the series with Raji [1] is 60%; in the series on Raji [2], 100%; in the series with Raji [3] it was 72.2%; in the series on Raji [4], more than 80%; with Raji [5], more than 80%; with Raji [6], 40.3%. The Activity in the series with Raji [7] is more than 80%; in the series on Raji [8], 18.4%.

For the compound `Cn1c(Cc2ccccc2)nc(=O)c2ccccc21` [ARBORINE], the Activity with Raji [1] is 60%; with Raji [2], 100%; in the series with Raji [3], 75.6%; with Raji [4] it was more than 80%; in the series on Raji [5], more than 80%; with Raji [6] it was 40.4%. The Activity in the series with Raji [7] was more than 80%; in the series with Raji [8], 12.7%.

`CC(C)=CCc1c(O)ccc2[nH]c3cc(O)c(C)cc3c12` [GLYBOMINE C]: the Activity was 60% with Raji [1]; 94.6% in the series on Raji [2]; 68.9% in the series on Raji [3]; more than 80% in the series on Raji [4]; more than 80% in the series on Raji [5]; 45.6% in the series with Raji [6]. For the same compound, the Activity is more than 80% in the series with Raji [7] and 13.4% in the series on Raji [8].

For the compound `COc1cccc2c(=O)c3ccoc3n(C)c12`, the Activity is 60% in the series with Raji [1]; 100% in the series on Raji [2]; 79.5% in the series with Raji [3]; more than 80% with Raji [4]; more than 80% with Raji [5]; 40.5% with Raji [6]. The Activity was more than 80% in the series with Raji [7] and 19.9% in the series on Raji [8].
